Assays:
Type in all cases: functional, cell-based, Homo sapiens
[1] = tested on: Calu-6; test: Cytotoxic activity was determined in vitro in Calu-6 cell line culture at pH 6.8
Summary of the method: (§1)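 Seeded at 2×10^6 cells/plate. Next day, switched to pH 6.8 medium (1.3 g NaHCO3/L, serum acidified with 1 N HCl) and equilibrated in 5% CO2. Exposed for 2 h at 37°C in quadruplicate to 50–0.8 µg/mL (1:2 series; acetone ≤5%), then given drug-free pH 7.4 medium until controls were confluent. Read by formaldehyde fixation and crystal violet at 550 nm. IC50 from dose–response curves, mean of four assays ± SD.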

[2] = tested on: Calu-6; test: Cytotoxic activity was determined in vitro in Calu-6 cell line culture at pH 7.4
Summary of the method: (§2)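 Plated at 2×10^6 cells/plate. After one day, medium was replaced with pH 7.4 medium (2.2 g NaHCO3/L) and equilibrated under 5% CO2. Cells got 2 h at 37°C, in quadruplicate, of a 1:2 series 50–0.8 µg/mL (acetone ≤5%), then drug-free pH 7.4 medium for 24–96 h until controls were confluent. Fixed with 3% formaldehyde, stained with 1% crystal violet, A550. IC50 from dose–response curves; mean of four assays ± SD.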

[3] = tested on: SK-MEL-25; test: Cytotoxic activity was determined in vitro in SK-MEL-25 cell line culture at pH 6.8; summary of the method: as §1
[4] = tested on: LXF-289 cell line; test: Cytotoxic activity was determined in vitro in LXF-289 cell line culture at pH 7.4; summary of the method: as §2
[5] = tested on: SK-OV-3; test: Cytotoxic activity was determined in vitro in SK-OV-3 cell line culture at pH 6.8
Summary of the method: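 SK-OV-3 seeded at 1×10^6 cells/plate. Next day, placed in pH 6.8 medium (1.3 g NaHCO3/L, HCl-treated serum, 5% CO2). Given 2 h at 37°C, in quadruplicate, of 50–0.8 µg/mL (1:2; acetone ≤5%), then drug-free pH 7.4 medium until controls were confluent. Formaldehyde-fixed and crystal violet-stained, A550. IC50 from dose–response curves, mean of four assays ± SD.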

[6] = tested on: LXF-289 cell line; test: Cytotoxic activity was determined in vitro in LXF-289 cell line culture at pH 6.8; summary of the method: as §1
[7] = tested on: KB; test: Cytotoxic activity was determined in vitro in KB cell line culture at pH 7.4
Summary of the method: (§3)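 Using pH 7.4 medium (2.2 g NaHCO3/L) on cells plated a day earlier at 2×10^6/plate, with equilibration in 5% CO2. Compounds were applied for 2 h at 37°C in quadruplicate at 50–0.8 µg/mL (1:2; acetone ≤5%), followed by drug-free pH 7.4 medium until controls were confluent. Fixed and stained with crystal violet, dye eluted with ethanol/1% acetic acid, read at 550 nm. IC50 from curves, mean of four ± SD.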

[8] = tested on: MCF7; test: Cytotoxic activity was determined in vitro in MCF-7 cell line culture at pH 7.4; summary of the method: as §3
[9] = tested on: KB; test: Cytotoxic activity was determined in vitro in KB cell line culture at pH 6.8
Summary of the method: (§4)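 Cells at 2×10^6/plate were moved the next day into pH 6.8 medium (1.3 g NaHCO3/L; serum given 1 N HCl; 30 min 5% CO2). Treated 2 h at 37°C, quadruplicate, 50–0.8 µg/mL in 1:2 steps (acetone ≤5%), then grown in drug-free pH 7.4 medium to control confluence. Crystal violet stain eluted with ethanol/1% acetic acid before A550. IC50 from curves, mean of four assays ± SD.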

[10] = tested on: SK-OV-3; test: Cytotoxic activity was determined in vitro in SK-OV-3 cell line culture at pH 7.4
Summary of the method: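 With 1×10^6 cells/plate seeded, medium was changed the next day to pH 7.4 (2.2 g NaHCO3/L) under 5% CO2. Cells were exposed 2 h at 37°C in quadruplicate to a 1:2 series of 50–0.8 µg/mL (acetone ≤5%), then given drug-free pH 7.4 medium until controls were confluent. Crystal violet read at 550 nm after formaldehyde fixation. IC50 from curves; mean of four assays ± SD.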

[11] = tested on: MCF7; test: Cytotoxic activity was determined in vitro in MCF-7 cell line culture at pH 6.8; summary of the method: as §4
[12] = tested on: SK-MEL-25; test: Cytotoxic activity was determined in vitro in SK-MEL-25 cell line culture at pH 7.4; summary of the method: as §2

Substance | IC50 [1] [µM] | IC50 [2] [µM] | IC50 [3] [µM] | IC50 [4] [µM] | IC50 [5] [µM] | IC50 [6] [µM] | IC50 [7] [µM] | IC50 [8] [µM] | IC50 [9] [µM] | IC50 [10] [µM] | IC50 [11] [µM] | IC50 [12] [µM]
2,6-bis(cyclopropylmethoxy)-1,3,5,7-tetrathia-4-platinaspiro[3.3]heptane | 17 | 33 | 64 | > 102 | 95 | > 102 | 72 | 90 | 33 | 67 | 95 | 85
2,6-bis(cyclopentyloxy)-1,3,5,7-tetrathia-4-platinaspiro[3.3]heptane | 3 | 5 | 5 | 38 | 17 | 37 | 24 | 10 | 14 | 26 | 5 | 9
2,6-bis(2,2-dimethyl-3-phenylpropoxy)-1,3,5,7-tetrathia-4-platinaspiro[3.3]heptane | 10 | 17 | > 50 | > 50 | > 50 | > 50 | > 50 | > 50 | > 50 | > 50 | > 50 | > 50
2,6-bis(pentyloxy)-1,3,5,7-tetrathia-4-platinaspiro[3.3]heptane | 9 | 15 | 19 | 62 | 31 | 38 | 25 | 34 | 16 | 66 | 10 | 32

From ChEMBL document CHEMBL1149157, “Synthesis and structure-activity relationship of novel antitumoral platinum xanthate complexes” (J Med Chem, 2004)
